Measurements published in ChEMBL document CHEMBL3091323, “Investigation of quinazolines as inhibitors of breast cancer resistance protein (ABCG2)” (Bioorg Med Chem, 2013).
The source made the active and inactive calls. The rule behind the calls is not given here.

Legend:
MDCK-II = experiment: Increase of plasma membrane expression of BCRP expressing reporter gene GFP in BCRP-MDCK2 cells at 0.5 to 1.8 uM after 72 hrs by fluorescence assay; format: functional, cell-based; details: Canis lupus familiaris, in the assay text read “total expression” for “plasma membrane expression”
Method in brief: (§1)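 MDCK II cells transfected with human wild-type BCRP cDNA C-terminally fused to GFP. Seeded at 100,000 cells/well and treated 4 h later at final 0.5, 1.0 and 1.8 µM for 72 h at 37 °C. Surface BCRP measured by 5D3 antibody binding (FL2, 585 nm) and total BCRP by GFP (FL1, 520 nm) on a flow cytometer, gated on scatter. Geometric means normalized to untreated cells as 100%.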

[1] = Reduction of plasma membrane expression of BCRP expressing reporter gene GFP in BCRP-MDCK2 cells at 0.5 to 1.8 uM after 72 hrs by fluorescence assay relative to control; format: functional, cell-based; parameters: scale not given: the % may be the effect or the level left; details: Canis lupus familiaris, MDCK-II; method in brief: as §1
[2] = Cytotoxicity against MDCK cells after 72 hrs by MTT assay; format: cell-based, Canis lupus familiaris; details: dog
Method in brief: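 MTT assay in MDCK BCRP and parental MDCK cells: 2500 cells/well, 6 h attachment at 37 °C, 5% CO₂, compounds up to 100 µM for 72 h. MTT (5 mg/ml solution) added for 1 h, then lysis in DMSO. Absorbance read at 544 nm with 710 nm background correction. Controls were 10% DMSO medium and PBS only. GI₅₀ derived.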

[3] = target: Multidrug resistance-associated protein 1 (Homo sapiens, UniProt P33527); experiment: (§2) Inhibition of MRP1 in human 2008 cells assessed as Calcein AM accumulation at 10 uM treated 30 mins before Calcein AM addition measured up to 90 mins by fluorescence assay relative to control; format: cell-based; details: human, 2008, 10 µM
Multidrug resistance-associated protein 1, sequence (P33527 whole entry): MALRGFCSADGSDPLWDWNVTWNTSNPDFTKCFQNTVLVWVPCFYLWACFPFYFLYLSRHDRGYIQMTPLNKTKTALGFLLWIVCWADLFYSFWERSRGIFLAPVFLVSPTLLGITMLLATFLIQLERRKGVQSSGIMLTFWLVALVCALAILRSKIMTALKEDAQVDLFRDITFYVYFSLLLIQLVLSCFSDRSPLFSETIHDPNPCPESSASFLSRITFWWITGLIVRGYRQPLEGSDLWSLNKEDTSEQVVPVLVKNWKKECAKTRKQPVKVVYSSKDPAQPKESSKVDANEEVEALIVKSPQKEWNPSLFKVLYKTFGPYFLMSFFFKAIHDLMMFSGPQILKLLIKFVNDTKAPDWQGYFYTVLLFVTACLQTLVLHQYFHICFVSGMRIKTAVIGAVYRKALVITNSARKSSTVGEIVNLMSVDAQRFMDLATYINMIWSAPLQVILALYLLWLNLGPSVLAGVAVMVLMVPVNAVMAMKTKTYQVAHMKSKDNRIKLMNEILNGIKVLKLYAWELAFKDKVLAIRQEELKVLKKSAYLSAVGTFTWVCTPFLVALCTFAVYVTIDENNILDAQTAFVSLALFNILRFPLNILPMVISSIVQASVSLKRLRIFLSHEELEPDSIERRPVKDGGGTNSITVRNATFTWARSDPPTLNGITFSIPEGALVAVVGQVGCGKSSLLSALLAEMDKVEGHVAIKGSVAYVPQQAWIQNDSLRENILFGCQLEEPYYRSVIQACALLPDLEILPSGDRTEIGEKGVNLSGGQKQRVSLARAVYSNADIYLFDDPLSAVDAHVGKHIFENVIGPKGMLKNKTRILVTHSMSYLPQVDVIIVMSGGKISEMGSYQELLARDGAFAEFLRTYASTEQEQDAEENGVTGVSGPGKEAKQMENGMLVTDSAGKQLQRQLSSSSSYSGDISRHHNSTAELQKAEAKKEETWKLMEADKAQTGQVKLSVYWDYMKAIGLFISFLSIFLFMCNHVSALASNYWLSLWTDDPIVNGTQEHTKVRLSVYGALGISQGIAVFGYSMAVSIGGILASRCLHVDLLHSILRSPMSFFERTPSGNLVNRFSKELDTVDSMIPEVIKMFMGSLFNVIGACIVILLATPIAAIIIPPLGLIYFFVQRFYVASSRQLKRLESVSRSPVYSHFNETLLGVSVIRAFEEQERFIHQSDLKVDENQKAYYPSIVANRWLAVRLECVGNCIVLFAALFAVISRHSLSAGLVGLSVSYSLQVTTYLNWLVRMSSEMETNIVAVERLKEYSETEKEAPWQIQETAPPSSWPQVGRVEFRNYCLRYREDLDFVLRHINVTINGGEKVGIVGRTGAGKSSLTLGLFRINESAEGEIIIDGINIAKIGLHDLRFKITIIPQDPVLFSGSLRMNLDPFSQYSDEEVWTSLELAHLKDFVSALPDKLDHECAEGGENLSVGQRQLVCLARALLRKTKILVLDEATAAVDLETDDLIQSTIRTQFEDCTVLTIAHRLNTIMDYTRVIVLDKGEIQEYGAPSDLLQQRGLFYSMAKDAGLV

[4] = target: T1, ATP-dependent translocase ABCB1 (Homo sapiens, UniProt P08183); experiment: (§3) Inhibition of MDR1 in human doxorubicin-resistant A2780adr cells assessed as Calcein AM accumulation at 10 uM treated 30 mins before Calcein AM addition measured up to 90 mins by fluorescence assay relative to control; format: cell-based, A2780 ADR; details: a2780 adr, 10 µM
T1 sequence (P08183 whole entry): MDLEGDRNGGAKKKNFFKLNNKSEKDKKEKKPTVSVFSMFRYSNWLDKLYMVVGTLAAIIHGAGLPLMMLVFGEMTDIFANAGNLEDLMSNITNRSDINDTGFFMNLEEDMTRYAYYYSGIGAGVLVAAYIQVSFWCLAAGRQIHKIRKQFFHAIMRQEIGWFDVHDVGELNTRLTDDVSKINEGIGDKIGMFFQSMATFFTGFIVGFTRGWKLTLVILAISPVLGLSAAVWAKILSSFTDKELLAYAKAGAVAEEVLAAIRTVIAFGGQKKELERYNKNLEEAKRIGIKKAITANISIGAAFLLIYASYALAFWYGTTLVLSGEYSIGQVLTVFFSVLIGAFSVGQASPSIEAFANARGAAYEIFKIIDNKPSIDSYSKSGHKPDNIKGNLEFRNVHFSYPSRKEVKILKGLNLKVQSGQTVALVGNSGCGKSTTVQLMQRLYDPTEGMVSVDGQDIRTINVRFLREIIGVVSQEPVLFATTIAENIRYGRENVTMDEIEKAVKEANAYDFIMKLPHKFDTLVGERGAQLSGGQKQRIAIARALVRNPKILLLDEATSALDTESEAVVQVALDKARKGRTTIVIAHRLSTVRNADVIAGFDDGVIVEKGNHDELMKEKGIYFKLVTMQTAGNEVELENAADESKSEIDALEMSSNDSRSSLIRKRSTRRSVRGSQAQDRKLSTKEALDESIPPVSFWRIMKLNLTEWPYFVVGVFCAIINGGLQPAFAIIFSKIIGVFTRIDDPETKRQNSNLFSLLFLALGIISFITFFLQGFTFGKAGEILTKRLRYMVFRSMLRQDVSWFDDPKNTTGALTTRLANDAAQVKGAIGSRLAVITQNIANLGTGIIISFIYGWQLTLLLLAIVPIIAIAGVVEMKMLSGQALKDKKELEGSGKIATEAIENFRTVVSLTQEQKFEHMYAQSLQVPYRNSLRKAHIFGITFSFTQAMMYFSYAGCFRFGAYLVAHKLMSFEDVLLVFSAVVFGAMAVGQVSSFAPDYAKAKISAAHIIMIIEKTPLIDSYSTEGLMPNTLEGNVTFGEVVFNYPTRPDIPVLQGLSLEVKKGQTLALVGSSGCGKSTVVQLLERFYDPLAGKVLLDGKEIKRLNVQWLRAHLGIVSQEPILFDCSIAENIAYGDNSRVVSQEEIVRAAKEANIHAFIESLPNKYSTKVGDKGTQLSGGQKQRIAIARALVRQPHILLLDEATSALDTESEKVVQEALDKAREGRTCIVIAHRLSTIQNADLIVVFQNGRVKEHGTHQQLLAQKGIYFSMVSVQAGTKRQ

[5] = target: T2, Broad substrate specificity ATP-binding cassette transporter ABCG2 (Homo sapiens, UniProt Q9UNQ0); experiment: Inhibition of human BCRP expressed in MDCK2 cells assessed as pheophorbide A accumulation treated 30 mins before pheophorbide A addition measured up to 120 mins by flow cytometry; format: cell-based, MDCK-II
T2 sequence (Q9UNQ0 whole entry): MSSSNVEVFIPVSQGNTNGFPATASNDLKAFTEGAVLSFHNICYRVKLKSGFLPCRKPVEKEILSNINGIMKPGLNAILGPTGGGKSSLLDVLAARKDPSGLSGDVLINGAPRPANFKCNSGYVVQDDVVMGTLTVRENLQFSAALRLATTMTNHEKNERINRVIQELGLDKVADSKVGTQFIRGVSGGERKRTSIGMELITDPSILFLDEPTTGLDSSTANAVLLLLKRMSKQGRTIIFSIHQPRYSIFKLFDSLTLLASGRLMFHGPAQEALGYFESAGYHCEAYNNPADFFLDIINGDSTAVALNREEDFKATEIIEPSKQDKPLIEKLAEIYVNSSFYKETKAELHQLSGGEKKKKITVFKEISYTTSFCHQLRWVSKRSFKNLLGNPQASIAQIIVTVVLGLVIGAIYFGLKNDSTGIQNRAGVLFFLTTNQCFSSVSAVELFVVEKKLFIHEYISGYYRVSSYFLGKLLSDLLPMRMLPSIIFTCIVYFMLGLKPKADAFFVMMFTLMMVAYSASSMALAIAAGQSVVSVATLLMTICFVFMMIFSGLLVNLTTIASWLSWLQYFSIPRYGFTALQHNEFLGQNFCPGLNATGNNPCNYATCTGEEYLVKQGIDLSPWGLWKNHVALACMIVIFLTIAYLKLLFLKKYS

[6] = target: T2, Broad substrate specificity ATP-binding cassette transporter ABCG2; experiment: Inhibition of human BCRP expressed in MDCK2 cells assessed as Hoechst 33342 accumulation treated 30 mins before Hoechst 33342 addition measured up to 120 mins by fluorescence assay; format: cell-based, MDCK-II
MRP1 = MRP1 (Homo sapiens, UniProt P33527); experiment: as §2; format: cell-based; details: human, 2008 cells, probe Calcein AM
MRP1, sequence (P33527 whole entry): as the sequence (P33527 whole entry) above

MDR1 = MDR1 (Homo sapiens, UniProt P08183); experiment: as §3; format: cell-based, A2780 ADR; details: doxorubicin-resistant A2780adr cells, probe Calcein AM
MDR1, sequence (P08183 whole entry): as the sequence (P08183 whole entry) above

[7] = target: T1, ATP-dependent translocase ABCB1; experiment: Inhibition of MDR1 in human doxorubicin-resistant A2780adr cells assessed as Calcein AM accumulation treated 30 mins before Calcein AM addition measured up to 90 mins by fluorescence assay; format: cell-based, A2780 ADR
[8] = target: T2, Broad substrate specificity ATP-binding cassette transporter ABCG2; experiment: Reversal of human BCRP-mediated multidrug resistant in MDCK2 cells assessed as increase of Hoechst 33342-induced cytotoxicity at 1 to 5 uM after 72 hrs by MTT assay; format: cell-based; details: mdck-ii
Method in brief: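 MDR reversal by MTT assay in MDCK BCRP cells with compounds at final 1 µM and 5 µM. Dose–response curves to Hoechst 33342 were compared with and without inhibitor and against sensitive MDCK cells. Conditions as for the MTT cytotoxicity assay: 2500 cells/well, 72 h, absorbance at 544/710 nm.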

BCRP = experiment: Therapeutic index, ratio of GI50 for MDCK cells to IC50 for human BCRP expressed in MDCK2 cells; details: dog

IC50 [5] [nM] | IC50 [6] [nM] | inhibition at 90 min, 10 µM (MRP1) [%] | inhibition at 90 min, 10 µM (MDR1) [%] | SMILES | further results
3380 | 4790 |  |  | COc1ccc(Nc2ncnc3ccccc23)cc1OC | 
470 | 480 |  |  | COc1cc2nc(Nc3cccc(C#N)c3)nc(Nc3cccc(C#N)c3)c2cc1OC | 
 |  | > 50 | > 50 | COc1ccc(-c2nc(Nc3cccc(C#N)c3)c3ccccc3n2)cc1OC | 
3970 | 3800 |  |  | COc1cc2ncnc(Nc3ccccc3[N+](=O)[O-])c2cc1OC | 
290 | 260 | > 50 | > 50 | COc1ccc(-c2nc(Nc3ccccc3O)c3ccccc3n2)cc1OC | 
400 | 290 | > 50 | > 50 | COc1ccc(-c2nc(Nc3cccc(Br)c3)c3ccccc3n2)cc1OC | IC50 [7]: 11.8 µM
 | 150 |  |  | Oc1cccc(Nc2nc(-c3ccccc3)nc3ccccc23)c1 | Activity [8]: Active; selectivity ratio (BCRP; mdck2): 340; GI50 at 72 h [2]: 51.1 µM; inhibition (INH) [3]: Not Active; inhibition (INH) [4]: Not Active
680 | 470 | > 50 | > 50 | COc1ccc(-c2nc(Nc3ccc(O)cc3)c3ccccc3n2)cc1OC | 
2030 | 1180 |  |  | N#Cc1cccc(Nc2ncnc3ccccc23)c1 | 
930 | 1060 |  |  | COc1cc2ncnc(Nc3cccc(C#N)c3)c2cc1OC | 
1550 | 940 |  |  | FC(F)(F)c1cccc(Nc2ncnc3ccccc23)c1 | 
2320 | 1730 |  |  | COc1cc2ncnc(Nc3cccc(Br)c3)c2cc1OC | 
110 | 140 | > 50 | > 50 | COc1ccc(-c2nc(Nc3cccc(O)c3)c3ccccc3n2)cc1OC | selectivity ratio (BCRP; mdck2): 33; GI50 at 72 h [2]: 4.61 µM; IC50 [7]: 18.2 µM
1480 | 1080 |  |  | Brc1cccc(Nc2ncnc3ccccc23)c1 | 
1550 | 640 | > 50 | > 50 | COc1ccc(-c2nc(Nc3ccccc3[N+](=O)[O-])c3ccccc3n2)cc1OC | 
4090 | 1990 | > 50 | > 50 | COc1ccc(-c2nc(Nc3ccccc3)c3ccccc3n2)cc1OC | 

Further lines, the molecule ahead of its results:

SMILES | IC50 [5] [nM] | IC50 [6] [nM] | inhibition at 90 min, 10 µM (MRP1) [%] | inhibition at 90 min, 10 µM (MDR1) [%] | further results
O=[N+]([O-])c1cccc(Nc2nc(-c3ccccc3)nc3ccccc23)c1 |  |  |  |  | Activity (MDCK-II): Active; Activity [1]: inactive; GI50 at 72 h [2]: 67.8 µM; inhibition (INH) [3]: Not Active; inhibition (INH) [4]: Not Active
COc1cc2nc(Nc3cccc(C(F)(F)F)c3)nc(Nc3cccc(C(F)(F)F)c3)c2cc1OC | 610 | 800 |  |  | 
COc1ccc(Nc2nc(-c3ccc(OC)c(OC)c3)nc3ccccc23)cc1OC | 610 | 420 | > 50 | > 50 | IC50 [7]: 3.49 µM
COc1ccc(Nc2ncnc3cc(OC)c(OC)cc23)cc1OC | 3790 | 7380 |  |  | 
COc1ccc(-c2nc(Nc3cccc([N+](=O)[O-])c3)c3ccccc3n2)cc1OC |  |  | > 50 | > 50 | Activity (MDCK-II): Active; Activity [1]: 75%; GI50 at 72 h [2]: 20.8 µM; IC50 [7]: 9.56 µM
COc1cc2ncnc(Nc3cccc(C(F)(F)F)c3)c2cc1OC | 1980 | 2400 |  |  | 
O=[N+]([O-])c1cccc(Nc2ncnc3ccccc23)c1 | 890 | 1130 |  |  | Activity (MDCK-II): Active; Activity [1]: inactive; selectivity ratio (BCRP): 16; GI50 at 72 h [2]: 18.3 µM
COc1cc2ncnc(Nc3ccc(F)c(Cl)c3)c2cc1OCCCN1CCOCC1 [GEFITINIB] |  |  |  |  | Activity (MDCK-II): Active; Activity [1]: Active; GI50 at 72 h [2]: 1.45 µM
COc1cc2nc(Nc3cccc(Br)c3)nc(Nc3cccc(Br)c3)c2cc1OC | 860 | 670 |  |  | 
COc1ccc(Nc2nc(Nc3ccc(OC)c(OC)c3)c3cc(OC)c(OC)cc3n2)cc1OC | 1520 | 1740 |  |  | 
COc1cc2ncnc(Nc3ccc([N+](=O)[O-])cc3)c2cc1OC | 2460 | 2920 |  |  | 
COc1cc2ncnc(Nc3cccc([N+](=O)[O-])c3)c2cc1OC | 910 | 810 |  |  | Activity (MDCK-II): inactive; Activity [1]: 60%; selectivity ratio (BCRP): 1.85; GI50 at 72 h [2]: 1.5 µM
COc1cc2nc(Nc3cccc([N+](=O)[O-])c3)nc(Nc3cccc([N+](=O)[O-])c3)c2cc1OC | 320 | 330 |  |  | 
Brc1cccc(Nc2nc(-c3ccccc3)nc3ccccc23)c1 |  |  |  |  | IC50 [7]: 12.4 µM
COc1ccc(-c2nc(Nc3cccc(C(F)(F)F)c3)c3ccccc3n2)cc1OC | 240 | 300 | > 50 | > 50 | 
